Assay results: ChEMBL document CHEMBL1142668, “Synthesis and biological evaluation of neutral and zwitterionic 3-carboranyl thymidine analogues for boron neutron capture therapy” (J Med Chem, 2005)

Tests used:
[1] = test system: L929; experiment: Mean phosphorylation rate of 10 uM compound by recombinant human thymidine kinase 1 (cytosolic) expressing wild type L929 tumor cells; format: functional
How it was run: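 Purified recombinant human TK1 (50 ng) with 10 µM substrate, final DMSO 1%, 100 µM ATP spiked with 0.03 µM [γ-32P]-ATP, in 50 mM Tris-HCl pH 7.6, 5 mM MgCl2, 125 mM KCl, 10 mM DTT, 0.5 mg/mL BSA. Run at 37 °C for 20 min, then 95 °C for 2 min. Products separated by PEI-cellulose TLC and read by phosphorimager. Rate expressed relative to thymidine, using one enzyme batch.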

[2] = Mean retention time in reversed phase HPLC (RP-18); format: ADME

Retention time [2] [min] | Compound | Phosphorylation rate ([1]; Mus musculus) [%] | Phosphorylation rate [1] [%]
– | 3-[2-(7-Amino-closo-m-carboran-1-yl)-ethan-1-yl]thymidine | 71.9 | –
– | 3-[3-(7-Amino-closo-m-carboran-1-yl)propan-1-yl]thymidine | 58.2 | –
– | N5-20H | 41 | –
– | 3-[(closo-o-Caboran-1-yl)methyl]thymidine | 9.6 | –
– | 3-[3-(7-Ammonium-nido-m-carboran-1-yl)propan-1-yl]-thymidine | 64.6 | –
11.79 | C#CCn1c(=O)c(C)cn([C@H]2CC(O)[C@@H](CO)O2)c1=O (single isomer, unassigned) | – | 102
– | 3-[6-(7-Ammonium-nido-m-carboran-1-yl)hexan-1-yl]-thymidine | 45.4 | –
– | 3-[2-(7-Amino-closo-m-carboran-1-yl)ethoxyethyl]thymidine | 48.4 | –
– | 3-[4-(7-Ammonium-nido-m-carboran-1-yl)butan-1-yl]-thymidine | 63.8 | –
– | 3-[5-(7-Amino-closo-m-carboran-1-yl)pentan-1-yl]thymidine | 45.1 | –
– | 3-[5-(7-Amino-closo-m-carboran-1-yl)hexan-1-yl]thymidine | 14.2 | –
– | 3-[2-(7-Ammonium-nido-m-carboran-1-yl)ethan-1-yl]-thymidine | 89.4 | –
– | 3-[5-(7-Ammonium-nido-m-carboran-1-yl)pentan-1-yl]thymidine | 50.7 | –
12.22 | Cc1cn([C@H]2C[C@H](N=[N+]=[N-])[C@@H](CO)O2)c(=O)[nH]c1=O [ZIDOVUDINE] | – | 52
– | 3-[4-(7-Amino-closo-m-carboran-1-yl)butan-1-yl]thymidine | 58 | –
– | 3-[2-(7-Ammonium-nido-m-carboran-1-yl)ethoxyethyl]-thymidine | 75.1 | –

Compound | Retention time [2] [min] | Phosphorylation rate ([1]; Mus musculus) [%] | Phosphorylation rate [1] [%]
Cc1cn([C@H]2C[C@H](O)[C@@H](CO)O2)c(=O)[nH]c1=O [DOXRIBTIMINE] | 8.72 | – | 100
